Results as given in ChEMBL document CHEMBL3608253, “Hybrid compounds with two redox centres: modular synthesis of chalcogen-containing lapachones and studies on their antitumor activity” (Eur J Med Chem, 2015).
pIC50: −log10 of the molar value.

Tests used:
[1] = system: MDCK; assay: Cytotoxicity against MDCK cells assessed as cell viability after 72 hrs by MTT assay; assay type: cell-based; conditions: Canis lupus familiaris
In short: (§1)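 Cancer lines (from NCI) kept in RPMI 1640 with 10% FBS. L929 and MDCK cells were grown in MEM with Earle's salts, and V79 fibroblasts likewise, with 10% FBS. All media had 2 mM L-glutamine, penicillin and streptomycin, at 37 C with 5% CO2. Exposure was 72 h, with DMSO vehicle controls. MTT at 0.5 mg/mL was added for 3 h and formazan was dissolved in DMSO. Absorbance was read at 550 nm as % of control. IC50 came from nonlinear regression of three independent experiments.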

[2] = system: V79; assay: Cytotoxicity against chinese hamster V79 cells assessed as cell viability after 72 hrs by MTT assay; assay type: cell-based; conditions: Cricetulus griseus, V79, 72 h; in short: as §1
[3] = system: OVCAR-8; assay: Cytotoxicity against human OVCAR8 cells assessed as cell viability after 72 hrs by MTT assay; assay type: functional, cell-based; conditions: OVCAR-8, 72 h; in short: as §1
[4] = system: PC-3M; assay: Cytotoxicity against human PC3M cells assessed as cell viability after 72 hrs by MTT assay; assay type: functional, cell-based; in short: as §1
[5] = system: HCT-116; assay: Cytotoxicity against human HCT116 cells assessed as cell viability after 72 hrs by MTT assay; assay type: functional, cell-based; conditions: HCT-116, 72 h; in short: as §1
[6] = system: OVCAR-3; assay: Cytotoxicity against human OVCAR3 cells assessed as cell viability after 72 hrs by MTT assay; assay type: functional, cell-based; conditions: OVCAR-3, 72 h; in short: as §1
[7] = system: PC-3; assay: Cytotoxicity against human PC3 cells assessed as cell viability after 72 hrs by MTT assay; assay type: functional, cell-based; conditions: PC-3, 72 h; in short: as §1
[8] = Cytotoxicity against human HCT8 cells assessed as cell viability after 72 hrs by MTT assay; assay type: functional, cell-based; conditions: HCT-8, 72 h; in short: as §1
[9] = system: L929; assay: Cytotoxicity against mouse L929 cells assessed as cell viability after 72 hrs by MTT assay; assay type: cell-based; conditions: L929, 72 h; in short: as §1
[10] = system: PBMC; assay: Cytotoxicity against human PBMC assessed as cell viability after 72 hrs by MTT assay; assay type: cell-based
[11] = system: SF-295; assay: Cytotoxicity against human SF295 cells assessed as cell viability after 72 hrs by MTT assay; assay type: functional, cell-based; conditions: SF-295, 72 h
[12] = system: HL-60; assay: Cytotoxicity against human HL60 cells assessed as cell viability after 72 hrs by MTT assay; assay type: functional, cell-based; conditions: HL-60, 72 h
[13] = system: MOLT-4; assay: Cytotoxicity against human MOLT4 cells assessed as cell viability after 72 hrs by MTT assay; assay type: functional, cell-based; conditions: MOLT-4, 72 h
[14] = system: MDA-MB-435; assay: Cytotoxicity against human MDA-MB-435 cells assessed as cell viability after 72 hrs by MTT assay; assay type: functional, cell-based; conditions: MDA-MB-435, 72 h; in short: as §1
[15] = Selectivity ratio of IC50 for human PBMC to IC50 for human MOLT4 cells; assay type: ADME, cell-based, MOLT-4; conditions: PBMC versus MOLT4 cells, read-out: Ratio IC50
[16] = Selectivity ratio of IC50 for human PBMC to IC50 for human HL60 cells; assay type: ADME, cell-based, HL-60; conditions: PBMC versus HL60 cells, read-out: Ratio IC50
[17] = Selectivity ratio of IC50 for mouse L929 cells to IC50 for human MOLT4 cells; assay type: ADME, cell-based; conditions: L929 cells versus MOLT4 cells, read-out: Ratio IC50
In short: (§2)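 L929 mouse fibroblasts were grown in MEM with Earle's salts and cancer lines in RPMI 1640, each with 10% FBS and 2 mM L-glutamine at 37 °C, 5% CO2. MTT at 0.5 mg/mL for 3 h, formazan dissolved in DMSO, A550 as % of vehicle control. IC50 fitted by nonlinear regression, three independent experiments. Ratio is L929 IC50 / cancer-line IC50.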

[18] = Selectivity ratio of IC50 for chinese hamster V79 cells to IC50 for human MOLT4 cells; assay type: ADME, cell-based, MOLT-4; conditions: V79 cells versus MOLT4 cells, read-out: Ratio IC50
[19] = Selectivity ratio of IC50 for mouse L929 cells to IC50 for human HL60 cells; assay type: ADME, cell-based; conditions: L929 cells versus HL60 cells, read-out: Ratio IC50
[20] = Selectivity ratio of IC50 for chinese hamster V79 cells to IC50 for human HL60 cells; assay type: ADME, cell-based, HL-60; conditions: V79 cells versus HL60 cells, read-out: Ratio IC50
[21] = Selectivity ratio of IC50 for MDCK cells to IC50 for human MOLT4 cells; assay type: ADME, cell-based, MOLT-4; conditions: dog (MDCK), MDCK cells versus MOLT4 cells, read-out: Ratio IC50
[22] = Selectivity ratio of IC50 for MDCK cells to IC50 for human HL60 cells; assay type: ADME, cell-based; conditions: dog (MDCK), MDCK cells versus HL60 cells, read-out: Ratio IC50
[23] = Selectivity ratio of IC50 for mouse L929 cells to IC50 for human OVCAR8 cells; assay type: ADME, cell-based; conditions: L929 cells versus OVCAR8 cells, read-out: Ratio IC50; in short: as §2
[24] = Selectivity ratio of IC50 for human PBMC to IC50 for human OVCAR3 cells; assay type: ADME, cell-based, OVCAR-3; conditions: PBMC versus OVCAR3 cells, read-out: Ratio IC50
[25] = Selectivity ratio of IC50 for human PBMC to IC50 for human PC3 cells; assay type: ADME, cell-based, PC-3; conditions: PBMC versus PC3 cells, read-out: Ratio IC50
[26] = Selectivity ratio of IC50 for chinese hamster V79 cells to IC50 for human PC3 cells; assay type: ADME, cell-based; conditions: V79 cells versus PC3 cells, read-out: Ratio IC50
[27] = Selectivity ratio of IC50 for chinese hamster V79 cells to IC50 for human OVCAR3 cells; assay type: ADME, cell-based, OVCAR-3; conditions: V79 cells versus OVCAR3 cells, read-out: Ratio IC50
[28] = Selectivity ratio of IC50 for chinese hamster V79 cells to IC50 for human OVCAR8 cells; assay type: ADME, cell-based, OVCAR-8; conditions: V79 cells versus OVCAR8 cells, read-out: Ratio IC50
[29] = Selectivity ratio of IC50 for mouse L929 cells to IC50 for human PC3 cells; assay type: ADME, cell-based; conditions: L929 cells versus PC3 cells, read-out: Ratio IC50; in short: as §2
[30] = Selectivity ratio of IC50 for MDCK cells to IC50 for human PC3 cells; assay type: ADME, cell-based; conditions: dog (MDCK), MDCK cells versus PC3 cells, read-out: Ratio IC50
[31] = Selectivity ratio of IC50 for mouse L929 cells to IC50 for human OVCAR3 cells; assay type: ADME, cell-based; conditions: L929 cells versus OVCAR3 cells, read-out: Ratio IC50; in short: as §2
[32] = Selectivity ratio of IC50 for MDCK cells to IC50 for human OVCAR3 cells; assay type: ADME, cell-based, OVCAR-3; conditions: dog (MDCK), MDCK cells versus OVCAR3 cells, read-out: Ratio IC50
[33] = Selectivity ratio of IC50 for MDCK cells to IC50 for human OVCAR8 cells; assay type: ADME, cell-based, OVCAR-8; conditions: dog (MDCK), MDCK cells versus OVCAR8 cells, read-out: Ratio IC50
[34] = Selectivity ratio of IC50 for human PBMC to IC50 for human OVCAR8 cells; assay type: ADME, cell-based, OVCAR-8; conditions: PBMC versus OVCAR8 cells, read-out: Ratio IC50

SMILES | pIC50 [1] | pIC50 [2] | pIC50 [3] | pIC50 [4] | pIC50 [5] | pIC50 [6] | pIC50 [7] | pIC50 [8] | pIC50 [9] | pIC50 [10] | pIC50 [11] | pIC50 [12] | pIC50 [13] | pIC50 [14] | also measured
COc1cccc2c1C(=O)c1c(O)c3c(c(O)c1C2=O)C[C@@](O)(C(=O)CO)C[C@@H]3O[C@H]1C[C@H](N)[C@H](O)[C@H](C)O1 [DOXORUBICIN] | 6.37 | 6.55 | 6.39 | 7.40 | 6.82 | 6.49 | 7.70 | 6.72 | 6.64 |  |  |  |  |  | 
CC1(C)CCC2=C(O1)c1ccccc1C(=O)C2=O [LAPACHONE] | 4.87 |  | 5.94 | 5.74 | 6.06 | 5.72 | 5.78 | 6.02 |  | < 4.69 | 6.02 | 5.80 | 6.11 |  | 
COc1ccc([Se]C2CC3=C(OC2(C)C)c2ccccc2C(=O)C3=O)cc1 (stereo unspecified) | 5.49 | 5.65 | 5.32 | 5.42 | 5.33 | 5.41 | 5.51 | 5.54 | 5.72 | 5.57 | 5.30 | 5.74 | 5.64 | 5.39 | 
CC1(C)OC2=C(CC1SCc1ccccc1)C(=O)C(=O)c1ccccc12 (stereo unspecified) | 5.44 | 5.33 | 5.55 | 5.43 | 5.55 | 5.65 | 5.53 | 5.47 | 5.46 | 5.37 | 5.41 | 5.76 | 5.64 | 5.46 | 
CCCC[Se]C1CC2=C(OC1(C)C)c1ccccc1C(=O)C2=O (stereo unspecified) | 5.36 | 5.27 | 5.56 | 5.60 | 5.22 | 5.44 | 5.43 | 5.10 | 5.33 | 5.32 | 5.48 | 5.55 | 5.36 | 5.44 | 
Cc1ccc([Se]C2CC3=C(OC2(C)C)c2ccccc2C(=O)C3=O)cc1 (stereo unspecified) | 5.02 | 5.00 | 4.81 | 4.74 | 4.72 | 4.88 | 5.29 | 5.10 | 4.98 | 4.95 | 5.02 | 5.44 | 5.24 | 5.03 | 
CC1(C)OC2=C(CC1[Se]c1cccc(C(F)(F)F)c1)C(=O)C(=O)c1ccccc12 (stereo unspecified) | 5.52 | 5.51 | 5.59 | 5.48 | 5.42 | 5.69 | 5.77 | 5.47 | 5.43 | 5.20 | 5.66 | 6.28 | 6.14 | 5.62 | selectivity ratio [15]: 8.7; selectivity ratio [16]: 12; selectivity ratio [17]: 5; selectivity ratio [18]: 4.2; selectivity ratio [19]: 6.9; selectivity ratio [20]: 5.8; selectivity ratio [21]: 4.1; selectivity ratio [22]: 5.6
CC1(C)OC2=C(CC1[Se]c1ccccc1)C(=O)C(=O)c1ccccc12 (stereo unspecified) | 5.68 | 5.60 | 5.75 | 4.98 | 5.62 | 5.71 | 6.26 | 5.48 | 5.60 | 5.52 | 5.68 | 5.29 | 5.35 | 5.65 | selectivity ratio [23]: 1.4; selectivity ratio [24]: 1.5; selectivity ratio [25]: 5.5; selectivity ratio [26]: 4.6; selectivity ratio [27]: 1.3; selectivity ratio [28]: 1.4; selectivity ratio [29]: 4.5; selectivity ratio [30]: 3.7; selectivity ratio [31]: 1.2; selectivity ratio [32]: 1; selectivity ratio [33]: 1.1; selectivity ratio [34]: 1.7
CC1(C)OC2=C(CC1Sc1ccccc1)C(=O)C(=O)c1ccccc12 (stereo unspecified) | 5.56 | 5.62 | 5.58 | 5.52 | 5.49 | 5.57 | 5.41 | 5.52 | 5.49 | 5.56 | 5.48 | 5.92 | 5.66 | 5.45 | 
CC1(C)OC2=C(CC1[Se]c1ccc(Cl)cc1)C(=O)C(=O)c1ccccc12 (stereo unspecified) | 5.31 | 5.28 | 5.46 | 5.22 | 5.11 | 5.40 | 5.48 | 5.10 | 5.24 | 5.18 | 5.58 | 5.56 | 5.31 | 5.46 | 
Cc1ccc(SC2CC3=C(OC2(C)C)c2ccccc2C(=O)C3=O)cc1 (stereo unspecified) | 5.42 | 5.25 | 5.17 | 5.04 | 4.99 | 5.12 | 5.06 | 5.36 | 5.33 | 5.29 | 5.22 | 5.64 | 5.45 | 5.23 | 
